Assay results from different studies.
Compare with care: the assays were run in different laboratories.
Target: Epithelial discoidin domain-containing receptor 1 (DDR1, Homo sapiens, UniProt Q08345)

CS(=O)(=O)c1cc(C2(NC(=O)c3cncc4c3cnn4-c3ccc(F)cc3)CC2)ccn1  remaining binding (cell-free assay; competition with immobilised ligand; 1 µM): 100%
C=CC(=O)N1CCC(C(=O)NCC(=O)N2CCN(c3nc(-c4cnc(N)nc4C(F)F)nc(N4CCOCC4)n3)CC2)CC1  remaining binding (binding; competition with immobilised ligand; 1 µM): 100%
CNC(=O)c1ccc(Nc2ncc(C(F)(F)F)c(NCc3nccnc3N(C)S(C)(=O)=O)n2)cc1  remaining binding (cell-free assay; competition with immobilised ligand; 0.1 µM): 100%
CNC(=O)[C@@H]1CC[C@@H](n2c(-c3ccc4cnccc4c3)nc3ccc(C(=O)NCc4cccc(C(N)=O)c4)cc32)C1  remaining binding (binding; competition with immobilised ligand; 1 µM): 100%
N[C@@H]1CCN(c2nccc(-c3cnn4ncccc34)n2)C1  remaining binding (binding; 1 µM): 100%
COc1ncc2cc3ccccc3nc2c1C#N  remaining binding (cell-free assay; competition with immobilised ligand; 5 µM): 85%
CC(=O)Nc1c(C(C)=O)c(=O)n(C)c2nc(-c3ccc(Cl)cc3Cl)c(-c3ccc(Cl)cc3)cc12  remaining binding (cell-free assay; competition with immobilised ligand; 1 µM): 100%
CC1CCCN1c1nccc(-c2cnn3ncccc23)n1 (centres unmarked)  remaining binding (binding; 1 µM): 94%
O=C(c1ccc(Nc2nccc(-c3cc4ccccc4s3)n2)cc1)N1CCC(N2CCCC2)CC1  remaining binding (binding; competition with immobilised ligand; 1 µM): 2.1%
O=c1nc(-c2ccccn2)sc2ccccc12  remaining binding (cell-free assay; competition with immobilised ligand; 1 µM): 85%
COc1cnc(Nc2cccc(S(N)(=O)=O)c2)nc1N1CCN(c2ccccc2)C(=O)C1  remaining binding (binding; competition with immobilised ligand; 1 µM): 100%
CCCOc1ccc([C@H]2[C@H](C(=O)O)[C@@H](c3ccc4c(c3)OCO4)CN2CC(=O)Nc2c(CC)cccc2CC)cc1  remaining binding (cell-free assay; competition with immobilised ligand; 1 µM): 100%
CN(CCCC(F)(F)F)c1nccc(-c2cnn3ncccc23)n1  remaining binding (binding; 1 µM): 100%
O=C(NCC1CCOCC1)c1n[nH]cc1NC(=O)c1c(F)cccc1F  remaining binding (binding; competition with immobilised ligand; 1 µM): 100%
C[C@@H]1CCN(c2nccc(-c3cnn4ncccc34)n2)C1  remaining binding (binding; 1 µM): 100%
Cc1cc(NC(=O)c2cccc(S(F)(F)(F)(F)F)c2)cc(-n2ccn3nc(-c4cccnc4)cc23)c1  remaining binding (cell-free assay; competition with immobilised ligand; 1 µM): 0%
c1cnn2ncc(-c3ccnc(N4CCC45COC5)n3)c2c1  remaining binding (binding; 1 µM): 82%
O=C(c1ccc(Nc2ncc(Cl)c(-c3cc4ccccc4s3)n2)cc1)N1CCC(N2CCCC2)CC1  remaining binding (binding; competition with immobilised ligand; 1 µM): 0.4%
Cc1cnn2ncc(-c3ccnc(N(C)C)n3)c2c1  remaining binding (binding; 1 µM): 100%
Cc1cnc(Nc2ccc(C(=O)N3CCC(N4CCCC4)CC3)cc2)nc1-c1cc2ccccc2s1  remaining binding (binding; competition with immobilised ligand; 1 µM): 0.1%
